Compounds with a hit are over-represented: about 4.1% of the library has one in this group of screens.
Dynein transport = inhibitors of GR-EGFP nuclear translocation, primary screen, dynein cargo transport inhibitor project, imaging, high-content, 3617.4 mouse cells. test concentration mostly 20 µM; stimulated with dexamethasone, 1 µM; stronger effect = lower value. z-score, hits read low. hit rate 0.47% among 220,000. AID 1381, 2008;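 active means plate z-score of nuclear minus cytoplasmic receptor signal below a set negative limit, without overly bright fluorescence or cell loss, cut at about -3.5 in these data, passing the limit was not always enough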;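 further: z-score of nuclear minus cytoplasmic ring GR-EGFP intensity difference per well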
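Schedule: 48 h induction, then 1 h compound, then 30 min agonist, 37 °C. Buffer or medium: tetracycline-free induction medium containing charcoal-stripped FBS. Reagent: 1.0 µM final dexamethasone stimulus. Evaluation: nuclear versus cytoplasmic GR-EGFP signal, averaged per well. Signal: high-content fluorescence imaging after fixation.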
ROMK primary = ROMK potassium channel modulators, primary screen, cell-based, thallium flux, MLSMR library; hit rate 2% among 130,000; B-score at 10 µM; Tet-inducible ROMK, thallium flux fluorescence; actives lie on both sides;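 active means signal ratio slope over the read window, or its plate-corrected B-score, at least 3 SD from the plate mean, either direction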;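 further: B-score of the F/F0 ratio slope over 7 to 12 s after thallium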
Target sequence (P48048 whole entry, looked up): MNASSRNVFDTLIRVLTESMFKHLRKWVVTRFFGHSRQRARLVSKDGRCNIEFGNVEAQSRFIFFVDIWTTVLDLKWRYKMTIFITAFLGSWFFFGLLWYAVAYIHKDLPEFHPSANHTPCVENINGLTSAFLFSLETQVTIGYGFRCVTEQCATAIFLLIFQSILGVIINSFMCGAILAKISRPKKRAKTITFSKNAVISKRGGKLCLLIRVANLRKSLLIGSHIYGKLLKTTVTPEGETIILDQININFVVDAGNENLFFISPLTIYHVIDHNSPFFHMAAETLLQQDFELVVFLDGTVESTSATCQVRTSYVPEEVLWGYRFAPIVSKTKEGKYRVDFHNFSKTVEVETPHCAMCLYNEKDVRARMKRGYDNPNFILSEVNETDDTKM
Autophagy HCS = autophagy modulators in MEF cells, primary screen, imaging, high-content, MEF GFP-LC3. MEF GFP-LC3 puncta imaging; test concentration mostly 10 µM. calls only at 10 µM (by protocol). hit rate 0.98% among 190,000;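 active means percentage of spot-positive cells more than 3 SD above its plate mean, without a fluorescence outlier flag or 80% toxicity; inconclusive means no clear call, values can overlap the other calls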;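 further: spot-positive cell cutoff set from DMSO-treated cells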
Redox H2O2 prof = compounds producing H2O2 with reducing agent – biochemical, NIH compound library profiling, artefact control for MLSCN library redox annotation, primary screen; activation, % at 10 µM; hit rate 0.03% among 200,000; DTT-dependent redox cycling H2O2, phenol red/HRP absorbance; 100% = 100 µM peroxide control, 0% = buffer;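 active means activation of at least 50% relative to the plate's high and low controls in the primary single-dose screen; inactive means activation below 50%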;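 further: compound incubated with DTT at 0.8 mM final as the reducing agent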
KCC2 mod = KCC2 cotransporter modulators, thallium flux, primary screen, cell-based, HEK293 KCC2, FluoZin-2 fluorescence, MLSMR. KCC2 cells, thallium flux FluoZin-2 fluorescence. Solute carrier family 12 member 5 (Homo sapiens), Q9H2X9. B-score of Tl+ flux slope (higher = more flux/activation; lower = inhibition) at 10 µM. hit rate 2.2% among 190,000;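 active means thallium flux slope and its plate-corrected score both differing from the plate sample mean at a set confidence after two filtering rounds, in either direction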;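 further: slope of fluorescence scaled to starting intensity during 10 to 20 s after thallium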
ROMK hit retest = ROMK channel modulator hit retest, confirmation, cell-based, thallium flux, duplicate, resupplied hits; shares compounds with ROMK primary; fluorescence ratio; stronger effect = lower value; normalized thallium flux (F/F0 slope) at 10 µM; hit rate 54% among 3,000; AID 1917, 2009;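 active means Flux at 10 µM at least 3 SD below or above vehicle control mean in one or both replicates; inconclusive means no clear call, values can overlap the other calls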
The depositor's hits bear a star; i = inactive; ? = inconclusive; . = no result given.

SMILES | Dynein transport | ROMK primary | Autophagy HCS | Redox H2O2 prof | KCC2 mod | ROMK hit retest
Cc1oc(-c2ccc(Cl)cc2)nc1CN1CCCC(C(=O)NCc2ccccn2)C1 (stereo unspecified) | -1.4 | -0.29 | i | 2 | -0.18 | .
C=CCNC(=O)c1c(Br)cnn1-c1ccc(C)cc1 | 1.6 | . | i | -1 | -0.76 | .
CCN1CCN(CCCNC(=O)c2ccc(/C=C3/Sc4ccccc4N(Cc4ccccc4F)C3=O)cc2)CC1 | -0.24 | -3.3* | i | 0 | -0.42 | 0.077
O=C(O)c1ccccc1C(=O)c1ccc(N2CCCC2)c([N+](=O)[O-])c1 | -0.79 | 0.044 | i | 0 | 0.94 | .
CCOc1cccc2sc(N(CCCN(C)C)C(=O)Cc3ccccc3)nc12 | -0.28 | -3.2* | i | -1 | 0.22 | 0.057*
O=C(CNc1cc(S(=O)(=O)N2CCOCC2)ccc1N1CCCC1)NCc1ccco1 | -0.88 | 0.062 | i | 0 | -0.23 | .
O=S(=O)(CC(CN1CCCCC1)N1CCCCC1)c1ccc2ccccc2c1 (stereo unspecified) | -2.1 | -5.8* | i | 0 | 0.24 | 0.059*
Cc1ccc(Cn2c(=N)n(CC(=O)c3ccc([N+](=O)[O-])cc3)c3ccccc32)cc1 | 0.41 | . | i | 1 | -0.011 | .
CCOC(=O)C1=c2/c(=C/c3ccncc3)c(N)c(C(=O)OC)n2C(=O)C(c2ccncc2)S1 (stereo unspecified) | 1.6 | 1.3 | i | 0 | -0.35 | .
Cc1cc(-c2csc(NC(=O)c3ccc(C#N)cc3)n2)c(C)n1Cc1ccccc1 | -0.48 | . | i | 1 | -0.39 | .
O=c1cc(-c2ccc(O)cc2)oc2ccc(O)cc12 | 0.26 | 2.5* | i | 0 | -0.62 | 0.078
COc1ccc(N2CCN(C(=O)CNS(=O)(=O)c3ccc(C)cc3)CC2)cc1 | 1.3 | 0.5 | i | -2 | 0.048 | .
CCCOc1ccc(NC(=O)CC2C(=O)N(Cc3ccccc3)C(=S)N2Cc2cccs2)cc1 (stereo unspecified) | 1.4 | 0.27 | i | -1 | -2 | .
COc1ccc(S(=O)(=O)N(C)C)cc1NC(=O)COC(=O)c1nc2nccc(C)n2n1 | 0.69 | . | . | . | 0.87 | 0.075
Cc1noc(C)c1COC(=O)c1cc(C)n(-c2ccccc2)c1C | -1.2 | . | i | 0 | 0.72 | 0.088
O=S(=O)(Nc1nc2ccccc2nc1Nc1ccc(N2CCOCC2)cc1)c1cc(Cl)ccc1Cl | -0.38 | . | i | 0 | -1.8 | 0.057*
O=C(Nc1ccc(Cl)cc1)OCc1cn(-c2ccccc2)nn1 | 1.3 | 0.28 | i | 0 | -0.4 | ?
O=C(O)CC(NC(=O)C(c1ccccc1)c1ccccc1)c1ccco1 (stereo unspecified) | -0.8 | . | i | 3 | -1.2 | .
C/C(O)=C(\N=Nc1cc(C)ccc1O)C(N)=O | -1.2 | . | i | -1 | 0.3 | .
CCCCCCCCn1c2c(c(=N)c3ccccc31)CCC2 | -1.1 | -6.6* | i | 0 | -0.77 | 0.039*
COCCCNC(=O)c1cc2c(s1)CS(=O)(=O)C2 | 0.13 | 1.2 | i | -1 | 0.49 | .
CCN(CC)S(=O)(=O)c1ccc(N2CCOCC2)c(NC(=O)Cc2ccc(Cl)cc2)c1 | 0.77 | . | i | 0 | 0.0071 | 0.07
COc1ccc(NC(=O)c2c(NC(=O)CCC(=O)O)sc(-c3ccccc3)c2C)cc1 | 1.5 | . | i | 0 | -0.88 | 0.08
CCN1C(=O)CC(C(=O)OC)=C1C | -0.51 | 0.79 | i | 0 | -0.035 | .
CN1CCC(N(C)C(=S)NCCc2ccccc2)CC1 | -0.91 | -0.058 | i | 0 | 0.92 | .
SMILES | Dynein transport | ROMK primary | Autophagy HCS | Redox H2O2 prof | KCC2 mod | ROMK hit retest
Cc1cccc(-n2cnc3cc(C(=O)N4CCc5ccccc54)ccc32)c1 | -0.037 | -0.12 | i | 0 | -2.9 | .
Cc1cccc(S(=O)(=O)NNC(=O)c2sc(C)nc2C)c1 | -0.18 | 1.5 | i | 0 | 1.5 | .
O=C(NC12CC3CC(CC(C3)C1)C2)N1CCN(C2CCCCC2)CC1 | 0.43 | -0.73 | i | 0 | 1.1 | .
CC(C)(C)C1=CC(=O)C(=O)C(C(C)(C)C)=C1 | -1.4 | -2.3* | i | 0 | 0.069 | 0.058*
Cc1ccc(-c2ccc(=O)n(CC(=O)NCCCN3CCCCC3C)n2)cc1 (stereo unspecified) | -0.62 | . | i | 0 | 0.29 | .
OCC(O)C1OC(Nc2ccc(Cl)cc2)C(O)C1O (stereo unspecified) | -0.48 | 0.59 | . | . | -0.05 | .
COC(=O)N/N=C/c1cn(Cc2ccccc2F)c2ccccc12 | -0.072 | -3.4* | . | . | -0.35 | 0.059*
COc1ccc(C(=O)NCc2c(CC(C)C)oc(C)c2C(=O)O)cc1 | 0.68 | . | i | -1 | -0.46 | 0.076
O=[N+]([O-])c1ccc(/C=C/c2ccc3ccccc3n2)cc1 | 0.16 | -1.4 | i | 0 | 0.17 | .
Cc1cc(C)n(-c2ccc(C(=O)Nc3cccc(S(=O)(=O)N4CCCC4)c3)cc2)n1 | 0.79 | -0.18 | i | -2 | -0.28 | .
CCc1nnc(NC(=O)C2CCN(c3nc(C)cc(C)n3)CC2)s1 | -0.42 | 2.2* | i | 0 | . | 0.071
Cc1[nH]c2ccccc2c1C(=O)COc1ccccc1 | -0.31 | 1.4 | i | 0 | -1.1 | .
Cc1ccc(Cl)c2c1=NC(=O)C=2c1[nH]c(=S)[nH]c1O | 0.83 | -2.4* | i | -2 | 0.46 | 0.054*
Cc1c(Cl)cccc1NC(=O)CSC(N)=O | 0.21 | -2.6* | i | -1 | 3 | 0.075
N#CC(C#N)=C1C=CC=CN1/C(=C\c1ccccc1)C(=O)c1cccs1 | -1.1 | . | i | 1 | -0.82 | 0.057*
O=[N+]([O-])c1ccc(Oc2ccc(F)cc2)c2ccncc12 | 0.52 | -2.1 | i | 0 | 0.25 | .
CC(C)NCC1CCc2cc(CO)c([N+](=O)[O-])cc2N1 (stereo unspecified) | 0.34 | . | . | . | 0.68 | .
Cc1ccc(NC(=O)NCC2CCN(Cc3cc(C)ccc3Cl)CC2)c(C)c1 | -0.26 | -3.8* | i | 1 | 0.021 | 0.054*
COc1ccc(C(CC(=O)NCC(OC)OC)NS(=O)(=O)c2ccc(Cl)cc2)cc1 (stereo unspecified) | 0.14 | 0.36 | i | 1 | -0.068 | .
Cc1cccc(N=Cc2cc(Br)cc(Cl)c2O)c1 | -0.74 | 4.1* | i | 0 | 2.4 | 0.12*
Cc1cnnn1-c1ccc([N+](=O)[O-])cc1 | -0.28 | -3.2* | i | 0 | -0.32 | 0.077
Nc1ccc(N2CCCCC2)c(S(=O)(=O)Nc2ccccc2Cl)c1 | 0.97 | . | . | . | -0.18 | .

Screening data: PubChem, several laboratories
